Published values from different studies.

| SMILES | tested on | test | system | setting | endpoint | value |
| --- | --- | --- | --- | --- | --- | --- |
| CC(C)=CCC[C@](C)(O[C@@H]1O[C@H](CO)[C@@H](O)[C@H](O)[C@H]1O)[C@H]1CC[C@]2(C)[C@@H]1[C@H](O)C[C@@H]1[C@@]3(C)CC[C@H](O)C(C)(C)[C@@H]3CC[C@]12C |  |  | mouse, plasma | intravenous, 2 mg/kg | AUC(0-t) | 1080 ng·h/mL |
| CC[C@H](C)[C@H](NC(=O)[C@H](Cc1ccccc1)NC(=O)[C@H](CCC(=O)O)NC(=O)[C@H](CCCCN)NC(=O)[C@H](C)NC(=O)[C@H](C)NC(=O)[C@H](CCC(N)=O)NC(=O)CNC(=O)[C@H](CCC(=O)O)NC(=O)[C@H](CC(C)C)NC(=O)[C@H](Cc1ccc(O)cc1)NC(=O)[C@H](CO)NC(=O)[C@H](CO)NC(=O)[C@@H](NC(=O)[C@H](CC(=O)O)NC(=O)[C@H](CO)NC(=O)[C@@H](NC(=O)[C@H](Cc1ccccc1)NC(=O)[C@@H](NC(=O)CNC(=O)[C@H](CCC(=O)O)NC(=O)[C@H](C)NC(=O)N(N)Cc1c[nH]cn1)[C@@H](C)O)[C@@H](C)O)C(C)C)C(=O)N[C@@H](C)C(=O)N[C@@H](Cc1c[nH]c2ccccc12)C(=O)N[C@@H](CC(C)C)C(=O)N[C@H](C(=O)N[C@@H](CCCNC(=N)N)C(=O)NCC(=O)N[C@@H](CCCNC(=N)N)C(=O)NCC(=O)O)C(C)C |  |  | male CD-1 mouse, plasma | intravenous, 1 mg/kg, single dose | AUC(0-inf) | 2400 ng·h/mL |
| CC(=O)c1c(C)c2cnc(Nc3ccc(C4CCN(CCS(C)(=O)=O)CC4)cn3)nc2n(C2CCCC2)c1=O |  | metabolic stability | rat, liver S9 |  | half-life | 866 min |
| O=C(Nc1ccc([N+](=O)[O-])cc1Cl)c1cc(Cl)ccc1O | HeLa-ACE2 | cell growth or viability, ATP luminescence |  | 72 h | CC50 | 8.73 µM |
| Cc1c2ccncc2c(C)c2c1[nH]c1ccccc12 | NCI-H187 | cell growth or viability, resazurin |  | 5 days | IC50 | 10.7 µM |
| N=C(N)NCCC[C@H](NC(=O)[C@H](Cc1ccccc1)NC(=O)[C@H](CCC(N)=O)NC(=O)OCc1ccccc1)C(=O)c1nccs1 |  |  | female C57BL/6 mouse, plasma | intranasal, 5 mg/kg | AUC(0-inf) | 129 ng·h/mL |
| COc1cc(C(=O)c2nc(-c3cccc4[nH]ccc34)c[nH]2)cc(OC)c1OC |  | chemical stability | PBS | 5 µM, pH 6 | half-life | > 1020 min |
| Cc1[nH]c(C)c(S(=O)(=O)Nc2ccc(S(F)(F)(F)(F)F)cc2)c1C(=O)N1CCC(F)(F)C1 |  | metabolic stability | rat, liver microsomes |  | half-life | 17.6 min |
| CC(C)CC(=O)OC[C@H]1O[C@@](C#N)(c2ccc3c(N)ncnn23)[C@H](O)[C@@H]1O |  | metabolic stability | rat, blood | 5 µM, whole blood | half-life | 0.761 min |
